Experimental data of several laboratories.
Compare with care: the assays were run in different laboratories.
Target: Voltage-gated inwardly rectifying potassium channel KCNH2 (KCNH2, Homo sapiens, UniProt Q12809)

SMILES	test	test system	setting	IC50 [µM]
C=CCn1c(=O)c2cnc(Nc3ccc(N4CCN(C)CC4)cc3)nc2n1-c1ccc2c(n1)[C@@](O)(CC)CC2	ion current, inhibitor	–	–	> 30
Cc1ccc(OCC(=O)N[C@@H](Cc2c[nH]c3ccccc23)C(=O)OC(C)C)cc1	ion current, inhibitor, patch clamp	HEK293	–	> 50
FC(F)(F)CN1CC(n2cc(Oc3ccn4nc(Cl)cc4n3)cn2)C1	ion current, inhibitor, patch clamp	–	–	> 30
CC(C)(C)c1sc2ncnc(Oc3c(F)cccc3OC(F)(F)F)c2c1-c1ccc(Cl)cc1	ion current, inhibitor, patch clamp	–	–	~28
CCOC(=O)C1=C(CN2CCC[C@@H]2C(=O)Nc2ccc(B(O)O)cc2)NC(c2nccs2)=N[C@H]1c1ccc(F)cc1Br	ion current, inhibitor, patch clamp	HEK293	pH 7.4	6.54
Cc1ccc2c(c1)C(=O)[C@]1(O)CCN(c3ccc4nc(C)ccc4c3)C1=N2	ion current, inhibitor	–	–	5.4
N=C(CC(O)c1cc2c(F)cc(F)cc2c2cc(C(F)(F)F)ccc12)Nc1ccc(Br)cc1 (centres unmarked)	ligand displacement, FP	–	–	1.95
NC/C(=C\F)COc1cccc(Cn2c(=S)[nH]c(=O)c3[nH]cnc32)c1	ion current, inhibitor	–	–	> 100
